Only some compounds are listed: those with a hit (about 2.3% of all), similar ones and a draw of the others.
Scp1 inh: Scp-1 phosphatase inhibitors, primary screen, biochemical, colorimetric, uHTS; Carboxy-terminal domain RNA polymerase II polypeptide A small phosphatase 1 (Homo …; Recombinant Scp1, phosphopeptide, malachite green phosphate absorbance; inhibition, % at 20 µM; actives 0.88% (n = 340,000);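 active = inhibition above about 50% at 20 µM, limit read from the data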;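 note: plate controls were DMSO wells with enzyme for no effect and wells lacking enzyme for full effect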
Target sequence (Q9GZU7 76-261 limits assumed): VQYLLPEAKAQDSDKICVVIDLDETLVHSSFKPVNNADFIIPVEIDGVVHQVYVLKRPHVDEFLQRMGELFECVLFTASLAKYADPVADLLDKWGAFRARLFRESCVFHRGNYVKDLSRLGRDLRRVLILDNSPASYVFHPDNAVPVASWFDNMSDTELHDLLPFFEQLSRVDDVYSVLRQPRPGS
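Times: enzyme reaction 45 min at room temperature, colour 5 min, stabilisation 30 min. Material: SCP-1 catalytic fragment, aa 76-261. Medium: Acidic Tris acetate buffer with magnesium and detergent. Signal: colorimetric free-phosphate detection, absorbance 630 nm. Read-out basis: % inhibition of SCP-1 phosphate liberation. Reagent: Phosphorylated 17-residue peptide substrate.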
DNMT1 block: human DNMT1 methyltransferase inhibitors, primary screen, biochemical, molecular beacon, fluorescence, HinP1I cleavage, uHTS | DNA (cytosine-5)-methyltransferase 1 (Homo sapiens), P26358 | inhibition (reported as % activation of signal), % at 10 µM | actives 0.83% (n = 360,000) | AID 588458, 2011; in the data active = inhibition above about 50%
NadD block: inhibitors of S. aureus NadD, primary screen, biochemical, colorimetric, uHTS; purified NadD enzyme, colorimetric absorbance read-out; AID 602399, 2012; Nicotinate-nucleotide adenylyltransferase NadD (Staphylococcus aureus N315); actives 0.78% (n = 360,000); inhibition, % at 20 µM; in the data active = inhibition above about 26%
STEP block: STEP phosphatase inhibitors, primary screen, biochemical, fluorescence intensity, uHTS | recombinant STEP, OMFP fluorogenic substrate | actives 0.25% (n = 360,000) | Tyrosine-protein phosphatase non-receptor type 5 (Homo sapiens), P54829 | inhibition, % at 20 µM | AID 588621, 2011;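 active = inhibition at 20 µM, scaled per plate between control wells, above about 37%, limit read from the data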;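 note: 0% = DMSO with enzyme and substrate and 100% = substrate only without enzyme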
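System: STEP (striatal-enriched tyrosine phosphatase) enzyme, cell-free; medium: Bis-Tris pH 6.0 buffer with DTT, detergent; dosing: 20 µM, 1% DMSO; times: reaction 20 min, ambient temperature; detection: fluorescence, 480/540 nm; read-out basis: normalized % inhibition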
LMPTP block: LMPTP phosphatase inhibitors, primary screen, biochemical, fluorescence intensity, uHTS; recombinant LMPTP-A, OMFP fluorogenic substrate; inhibition, % at 20 µM; actives 0.22% (n = 360,000);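 active = compounds that cut the enzyme signal by at least half of the control window in the single-dose screen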;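 note: plate controls were DMSO wells with enzyme plus substrate for no effect and substrate without enzyme for full effect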
Target sequence (P24666 whole entry, looked up): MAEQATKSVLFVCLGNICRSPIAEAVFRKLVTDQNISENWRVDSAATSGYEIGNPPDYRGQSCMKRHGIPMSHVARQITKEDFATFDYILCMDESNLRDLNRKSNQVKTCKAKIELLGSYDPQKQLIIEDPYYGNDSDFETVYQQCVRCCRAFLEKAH
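Assay system: LMPTP-A, protein tyrosine phosphatase of low molecular weight / Medium: pH 6.0 Bis-Tris buffer with DTT and Triton X-100 / Schedule: 50 min enzyme reaction at room temperature, protected from light / Measured by: endpoint fluorescence intensity from OMFP dephosphorylation / Read-out basis: % inhibition relative to no-enzyme and uninhibited control wells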
SUMO1-SIM PPI: modulators of SUMO1 protein-protein interactions, primary screen, biochemical, uHTS; SUMO1 binding to a labelled peptide, TR-FRET, 1 h; inhibition, % at 20 µM; actives 0.33% (n = 360,000); AID 602429, 2012; in the data active = inhibition above about 37%
Target sequence (P63165 whole entry, looked up): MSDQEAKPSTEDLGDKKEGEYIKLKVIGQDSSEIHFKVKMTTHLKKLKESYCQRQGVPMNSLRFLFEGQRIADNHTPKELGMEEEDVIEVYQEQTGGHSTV
* marks the source's active call; other numbers are inactive results; x = no result given; + = active, no number.

SMILES	Scp1 inh	DNMT1 block	NadD block	STEP block	LMPTP block	SUMO1-SIM PPI
CCOC(=O)c1ccc2c(c1)[n+](CC)c(C)n2-c1ccccc1	11	0	7	6	-2	2
O=C(Nc1ccc(Cl)cc1)Nc1nnc(-c2ccncc2)s1	3	-16	19	10	60*	9
CCC1(C)Cc2c(sc(NC(=S)NC(=O)c3ccccc3)c2C#N)CO1 (centres undefined)	-3	-5	12	1	52*	-5
C[C@H](CO)N1C[C@H](C)[C@@H](CN(C)S(=O)(=O)c2cn(C)cn2)OCc2cnnn2CCCC1=O	x	0	7	1	-1	-3
N#C/C(=C\c1cccc2ccccc12)c1nn(-c2ccccc2)c(N)c1C#N	-8	x	x	x	x	x
O=C(NCc1nc2ccccc2[nH]1)C1=C[C@H](c2ccc(Br)cc2)C[C@H](OCc2ccc(CO)cc2)O1	0	-32	11	1	4	5
O=C(COc1ccc(Cl)cc1)NCc1n[nH]c(=O)c2ccccc12	1	4	-1	0	-2	2
c1ccc(CN2CCN(CCCNc3ccc4nnc(-c5ccccc5)n4n3)CC2)cc1	-13	2	1	3	4	-9
COc1ccc(NC(=O)CSc2nnc(N)s2)cc1S(=O)(=O)N1CCCCC1	-7	-3	-5	-1	1	2
CCn1c(=NC(=O)c2ccc(S(=O)(=O)N3CCOCC3)cc2)sc2cccc(OC)c21	-13	-7	-5	-3	2	43*
CC(C)(C)NC(=O)COC(=O)c1ccccc1C(=O)c1ccccc1	-1	1	-3	0	0	-3
ON=C(CCc1ccccc1)CCc1ccccc1	0	1	0	-4	1	3
COc1ccc2nc(C)cc(N/N=C/c3ccccc3)c2c1	0	67*	1	2	7	-48
CCn1cc(/C=C/c2cc[n+](C)cc2)c2ccccc21	68*	26	12	-14	1	-125
O=C(NN1C(=O)CSC1=S)C(=O)NN1C(=O)CSC1=S	55*	58*	-2	8	0	40*
CCc1ccccc1NC(=O)CCc1nc(-c2cccs2)no1	-9	0	5	-1	0	-2
COc1ccc(OC)c(-c2csc(NC(=O)c3ccc(F)cc3)n2)c1	6	-5	-6	-2	3	5
Cc1ccc(-c2cc(C#N)c(=O)n(Cc3c(Cl)cccc3Cl)c2)cc1	-3	8	0	-3	0	42*
CCCc1cc(C(=O)Nc2ccc(OC)cc2[N+](=O)[O-])cs1	-5	3	-9	2	2	-30
CCOc1ccc2nc(N3C(=O)CNC3=S)sc2c1	-11	3	4	-2	-1	3
C[C@H](CO)N1C[C@H](C)[C@@H](CN(C)S(=O)(=O)c2cn(C)cn2)Oc2ccc(NC(=O)Nc3ccc4c(c3)OCO4)cc2C1=O	-5	-1	10	-1	0	-4
CCOc1ccccc1CNC(=O)C1CCN(c2nn3c(=O)cc(C)nc3s2)CC1	6	-1	10	3	-1	10
O=[N+]([O-])c1cc(Cl)c(O)c2ncccc12	-9	-13	12	6	25	-25
CCOC(=O)[C@]12CCC=C1N(Cc1cccc3ccccc13)C(=O)[C@H](CC(=O)NCCCCc1ccccc1)C2	x	x	-5	x	7	0
O=c1oc2cc(O)ccc2cc1-c1nc2c(s1)CCc1ccccc1-2	-8	+	20	-37	1	-7
SMILES	Scp1 inh	DNMT1 block	NadD block	STEP block	LMPTP block	SUMO1-SIM PPI
COc1cccc(C(=O)Nc2cccc(C(=O)NC3=NN(c4c(Cl)cc(Cl)cc4Cl)C(=O)C3)c2)c1	5	7	29	2	2	44*
Cc1ccnc(NC(c2cccnc2)c2ccc3cccnc3c2O)c1 (centres undefined)	-13	-2	8	9	54*	-12
COc1cc(/C=C2\C(=O)N(c3ccccc3)N=C2C)ccc1Oc1ccc([N+](=O)[O-])cc1[N+](=O)[O-]	-2	-24	36*	1	2	12
C/C(N)=C(/C#N)C(=O)CSc1nc2ccccc2c(=O)n1Cc1ccc(F)cc1	73*	34	-8	24	17	0
Cc1nnc(N=c2ssnc2Cl)o1	12	-10	5	14	55*	-5
Cc1noc(C)c1S(=O)(=O)Nc1ccc2c(c1)C(=O)N([C@H](C)CO)C[C@H](C)[C@@H](CN(C)C(=O)Nc1ccc3c(c1)OCO3)O2	76*	12	6	-3	-1	1
CCC(C)Oc1cccc(OCCCCN2C(=O)NC(C)(C)C2=O)c1 (centres undefined)	-6	3	-3	-2	-1	-11
Cn1c(=O)c(NCCO)c2c3c(cccc31)C(=O)c1ccccc1-2	-8	142*	1	-171	-14	-43
Cc1cccc[n+]1C1C(c2ccccc2)C(C#N)=C(C(=C=[N-])C#N)NC1(O)C1CC1 (centres undefined)	-2	-9	34*	-8	2	10
O=C(Nc1c2ccccc2nc2ccccc12)C(Cl)(Cl)Cl	3	51*	-4	3	11	-9
COc1ccc(CCNc2nc(-c3sc(N)nc3C)cs2)cc1OC	14	-17	30*	1	3	11
COc1ccc(/C=C2\SC(=S)N(CCC(=O)Nc3ccc(C(=O)O)cc3)C2=O)cc1OC	95*	31	-2	85*	44	14
CC(=O)N1CCN(c2ccc(NC(=O)c3ccc4ccccc4c3)cc2)CC1	-5	-3	-7	0	1	-8
O=Nc1c(O)c2ccccc2c2ccccc12	-8	58*	4	3	4	-37
O=C1C=CN(C2OC(CO)C(O)C2O)C(=O)C1 (centres undefined)	x	3	0	1	-1	3

Compound activity deposited in PubChem BioAssay by Sanford-Burnham Center for Chemical Genomics.
